Laboratory results: ChEMBL document CHEMBL1165950, “Design and synthesis of new potent anticancer pyrazoles with high FLT3 kinase inhibitory selectivity” (Bioorg Med Chem, 2010)

Key:
Assay type in all cases: functional
HCT-15 = assay: Cytotoxicity against human HCT15 cells assessed as cell growth at 10 uM after 48 hrs by sulforhodamine B assay; details: HCT-15, 48 h, read-out: Activity
BT-549 = assay: Growth inhibition of human BT549 cells after 48 hrs by sulforhodamine B assay; details: BT-549, 48 h
Summary of the method: (§1)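 NCI five-dose SRB assay in RPMI 1640 with 5% FBS and 2 mM L-glutamine. Cells were preincubated 24 h, then exposed 48 h at 37 °C to five concentrations (10-fold or half-log serial dilutions from DMSO stocks). TCA fixation, SRB staining, and absorbance at 515 nm followed. IC50 was taken where [(Ti−Tz)/(C−Tz)]×100 = 50, with Tz as time-zero cell density.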

786-0 = assay: Growth inhibition of human 786-0 cells after 48 hrs by sulforhodamine B assay; details: 786-0, 48 h; summary of the method: as §1
OVCAR-8 = assay: Cytotoxicity against human OVCAR8 cells assessed as cell growth at 10 uM; details: read-out: Activity
Summary of the method: (§2)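 NCI-60 screen: cells grown in RPMI 1640 with 5% FBS and 2 mM L-glutamine, plated at 5000–40,000 cells/well according to doubling time, and preincubated 24 h at 37 °C, 5% CO2. The single 10 µM dose (DMSO stock) was added, then incubated 48 h. Cells were TCA-fixed and stained with 0.4% SRB, read at 515 nm, and growth % calculated against time-zero and control plates.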

SF-268 = assay: Cytotoxicity against human SF268 cells assessed as cell growth at 10 uM; details: read-out: Activity; summary of the method: as §2
[1] = Cytotoxicity against human Hs 578T cells assessed as cell growth at 10 uM; details: read-out: Activity
Summary of the method: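 Single-dose NCI-60 screen at 10 µM. Cells were grown in RPMI 1640 with 5% FBS and 2 mM L-glutamine, then treated for 48 h at 37 °C. Protein was measured by SRB staining with absorbance at 515 nm. Percentage growth was recorded, and inhibition percentage was calculated as 100 minus growth percentage.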

RXF 393 = assay: Cytotoxicity against human RXF393 cells assessed as cell growth at 100 nM after 48 hrs by sulforhodamine B assay; details: RXF 393, 48 h, read-out: Activity
SK-MEL-28 = assay: Cytotoxicity against human SK-MEL-28 cells assessed as cell growth at 1 uM after 48 hrs by sulforhodamine B assay; details: SK-MEL-28, 48 h, read-out: Activity
HL-60(TB) = assay: Cytotoxicity against human HL-60(TB) cells assessed as cell growth at 10 uM; details: read-out: Activity
Summary of the method: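 NCI 60-cell panel screen at a single concentration of 10 µM. Cells are grown in RPMI 1640 with 5% FBS and 2 mM L-glutamine and read by SRB protein staining at 515 nm. Percent growth is measured relative to time-zero and untreated controls; inhibition % is 100 minus growth %.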

DU-145 [2] = assay: Cytotoxicity against human DU145 cells assessed as cell growth at 10 uM after 48 hrs by sulforhodamine B assay; details: DU-145, 48 h, read-out: Activity
COLO 205 = assay: Cytotoxicity against human COLO205 cells assessed as cell growth at 0.01 uM after 48 hrs by sulforhodamine B assay; details: COLO 205, 48 h, read-out: Activity
Summary of the method: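 NCI-60 five-dose screen. Cells were grown in RPMI 1640 with 5% FBS and 2 mM L-glutamine, plated at 5000–40,000 cells/well and preincubated for 24 h. Time-zero plates were TCA-fixed. DMSO-solubilized drug was added at five concentrations (10-fold or ½-log serial dilutions) for 48 h at 37 °C, 5% CO2. Cells were TCA-fixed, stained with 0.4% SRB and read at 515 nm. Percent growth used time-zero, control and test absorbances.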

K562 = assay: Growth inhibition of human K562 cells after 48 hrs by sulforhodamine B assay; details: K562, 48 h
Summary of the method: (§3)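 NCI 60-cell screen, five-dose mode. Cells grown in RPMI 1640 with 5% FBS and 2 mM L-glutamine and plated at 5000-40,000 cells/well according to doubling time. After 24 h preincubation, a Tz plate was TCA-fixed. Five concentrations (10-fold or 1/2 log dilutions) were applied for 48 h at 37 °C. SRB staining read at 515 nm. IC50 taken from [(Ti-Tz)/(C-Tz)]×100 = 50.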

MDA-MB-435 = assay: Cytotoxicity against human MDA-MB-435 cells assessed as cell growth at 10 uM after 48 hrs by sulforhodamine B assay; details: MDA-MB-435, 48 h, read-out: Activity
SNB-19 = assay: Growth inhibition of human SNB19 cells after 48 hrs by sulforhodamine B assay; details: SNB-19, 48 h; summary of the method: as §3
NCI-H23 [3] = assay: Cytotoxicity against human NCI-H23 cells assessed as cell growth at 0.001 uM after 48 hrs by sulforhodamine B assay; details: NCI-H23, 48 h, read-out: Activity
SW-620 = assay: Growth inhibition of human SW620 cells after 48 hrs by sulforhodamine B assay; details: SW-620, 48 h; summary of the method: as §3
HCT-116 = assay: Cytotoxicity against human HCT116 cells assessed as cell growth at 0.01 uM after 48 hrs by sulforhodamine B assay; details: HCT-116, 48 h, read-out: Activity
DU-145 [4] = assay: Growth inhibition of human DU145 cells after 48 hrs by sulforhodamine B assay; details: DU-145, 48 h; summary of the method: as §1
Malme-3M = assay: Cytotoxicity against human MALME-3M cells assessed as cell growth at 10 uM; details: read-out: Activity; summary of the method: as §2
M14 = assay: Cytotoxicity against human M14 cells assessed as cell growth at 0.001 uM after 48 hrs by sulforhodamine B assay; details: M14, 48 h, read-out: Activity
NCI-H23 [5] = assay: Cytotoxicity against human NCI-H23 cells assessed as cell growth at 100 nM after 48 hrs by sulforhodamine B assay; details: NCI-H23, 48 h, read-out: Activity
[6] = Growth inhibition of human […] cells after 48 hrs by sulforhodamine B assay; summary of the method: as §3
UACC-257 = assay: Cytotoxicity against human UACC257 cells assessed as cell growth at 100 nM after 48 hrs by sulforhodamine B assay; details: UACC-257, 48 h, read-out: Activity
OVCAR-5 = assay: Cytotoxicity against human OVCAR5 cells assessed as cell growth at 0.01 uM after 48 hrs by sulforhodamine B assay; details: OVCAR-5, 48 h, read-out: Activity
HOP-62 = assay: Growth inhibition of human HOP62 cells after 48 hrs by sulforhodamine B assay; details: HOP-62, 48 h; summary of the method: as §3
MCF7 = assay: Growth inhibition of human MCF7 cells after 48 hrs by sulforhodamine B assay; details: MCF7, 48 h; summary of the method: as §3
[7] = read-out: LC50 (the source's name)

SMILES: COc1cc(C)cc(-c2nn(CC#N)cc2-c2ccnc(-c3ccc(N(C)C)cc3)c2)c1
- growth at 10 µM (HCT-15): -20%
- GI50 (BT-549): 1.62 µM
- TGI (BT-549): 7.33 µM
- CC50 (BT-549; [7]): > 100 µM
- GI50 (786-0): 0.42 µM
- TGI (786-0): 5.43 µM
- CC50 (786-0; [7]): > 100 µM
- growth at 10 µM (OVCAR-8): 12%
- growth at 10 µM (SF-268): 24.5%
- growth at 10 µM [1]: 31.6%
- growth at 0.1 µM (RXF 393): -25%
- growth at 1 µM (SK-MEL-28): 45%
- growth at 10 µM (HL-60(TB)): 1.48%
- growth at 10 µM (DU-145 [2]): -48%
- growth at 0.01 µM (COLO 205): 116%
- GI50 (K562): 0.161 µM
- LC50 (50% net cell kill) (K562): > 100 µM
- TGI (K562): > 100 µM
- growth at 10 µM (MDA-MB-435): -2%
- GI50 (SNB-19): 0.567 µM
- TGI (SNB-19): > 100 µM
- CC50 (SNB-19; [7]): > 100 µM
- growth at 0.001 µM (NCI-H23 [3]): 93%
- GI50 (SW-620): 0.332 µM
- TGI (SW-620): > 100 µM
- CC50 (SW-620; [7]): > 100 µM
- growth at 0.01 µM (HCT-116): 97%
- GI50 (DU-145 [4]): 0.319 µM
- LC50 (DU-145 [4]): > 100 µM
- TGI (DU-145 [4]): 1.11 µM
- growth at 10 µM (Malme-3M): 82%
- growth at 0.001 µM (M14): 96%
- growth at 0.1 µM (NCI-H23 [5]): 31%
- GI50 [6]: 1.36 µM
- TGI [6]: 10.7 µM
- CC50 [6, 7]: > 100 µM
- growth at 0.1 µM (UACC-257): 28%
- growth at 0.01 µM (OVCAR-5): 93%
- GI50 (HOP-62): 0.39 µM
- LC50 (50% lethal concentration) (HOP-62): > 100 µM
- TGI (HOP-62): 18.7 µM
- GI50 (MCF7): 0.0664 µM
- LC50 (MCF7): > 100 µM
- TGI (MCF7): 22.7 µM
